Bioassay records (PubChem BioAssay)
IDH1 mut inh – blocks human IDH1 R132H reductase activity; diaphorase/resazurin fluorescence, 60 min; inhibition, % at 10 µM; actives 0.18% (n = 70,000); O75874; in the data active = inhibition above about 34%; inconclusive = no clear call, values can overlap the other calls; inactive = below about 11%;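 note: 0% = DMSO and 100% = no enzyme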
Target sequence (O75874 whole entry R132H): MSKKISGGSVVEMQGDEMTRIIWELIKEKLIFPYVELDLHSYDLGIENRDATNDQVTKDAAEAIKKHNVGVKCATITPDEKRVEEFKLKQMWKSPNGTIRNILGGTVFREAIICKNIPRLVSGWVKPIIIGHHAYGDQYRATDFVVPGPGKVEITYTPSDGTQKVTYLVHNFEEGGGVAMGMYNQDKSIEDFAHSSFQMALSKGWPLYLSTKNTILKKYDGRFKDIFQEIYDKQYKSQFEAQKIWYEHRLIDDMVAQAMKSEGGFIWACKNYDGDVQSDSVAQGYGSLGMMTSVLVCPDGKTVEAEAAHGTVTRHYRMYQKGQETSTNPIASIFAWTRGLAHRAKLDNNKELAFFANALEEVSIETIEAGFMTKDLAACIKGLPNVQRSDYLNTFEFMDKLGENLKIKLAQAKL
T cruzi growth-1 – inhibitors of T. cruzi proliferation. T. cruzi beta-gal in NIH3T3, GalScreen luminescence, 90 h. inhibition, % at 8.34 µM. actives 5.9% (n = 77,000). AID 624255;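 active = mean inhibition above about 93%, with at least 55% of replicates each passing it, limit read from the data, passing the limit was not always enough; inconclusive = only one of those two conditions holds; inactive = neither condition holds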
KDM4C inh – inhibitors of human demethylase GASC-1 KDM4C; actives 0.15% (n = 96,000); inhibition, % at 12.5 µM; GST-KDM4C 2-372, H3K9me3 peptide, LANCE TR-FRET; Q9H3R0;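 active = mean replicate inhibition above about 25%, with at least 55% of replicates also reaching it, limit read from the data, passing the limit was not always enough; inconclusive = only one of those two conditions met; inactive = neither condition met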
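reagent = H3K9me3 peptide substrate, Fe(II), 2-oxoglutarate | system = GST-tagged GASC-1 (JMJD2C) catalytic fragment, aa 2-372 | amount = enzyme final amount 10 nM | read-out = Fall in 671/618 emission ratio as inhibition | medium = HEPES buffer, pH 7.5, plus ascorbate | schedule = 30 min reaction, 60 min detection, RT | measured by = LANCE TR-FRET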
T cruzi growth-2 – inhibitors of T. cruzi proliferation | AID 651739 | T. cruzi beta-gal in NIH3T3, GalScreen luminescence, 90 h | shares compounds with T cruzi growth-1 | inhibition, % at 8.35 µM | actives 72% (n = 5,600);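 active = mean replicate inhibition above about 95% and at least 55% of replicates individually reaching it, limit read from the data; inconclusive = only one of the two criteria is met; inactive = neither criterion is met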
T cruzi growth-3 – blocks T. cruzi growth in NIH3T3 host cells; actives 21% (n = 5,600); inhibition, % at 2.09 µM; shares compounds with T cruzi growth-1; T. cruzi beta-gal in NIH3T3, GalScreen luminescence, 90 h;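 active = mean inhibition above about 95%, with at least 55% of replicates also reaching it, limit read from the data; inconclusive = meets just one of the two conditions; inactive = meets neither condition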;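 note: plate controls were neutral control median for no effect and positive control median for full effect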
3T3 cytotox – kills mouse NIH/3T3 fibroblasts. shares compounds with T cruzi growth-1. NIH/3T3 viability, CellTiter-Glo ATP luminescence, 90 h. cytotoxicity (signal decrease), % at 8.35 µM. actives 14% (n = 5,600). AID 651742;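 active = mean signal decrease across replicates above about 35% based on untreated-well scatter, with enough replicates individually passing, limit read from the data; inconclusive = no rule stated though some were filed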;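 note: 0% = median of neutral control wells and 100% = median of positive control wells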
NIH3T3 tox 2 – NIH/3T3 (mouse) viability loss; shares compounds with T cruzi growth-1; AID 651744; NIH/3T3 viability, CellTiter-Glo ATP luminescence, 90 h; inhibition, % at 24.9 µM; actives 56% (n = 5,600);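 active = mean loss of cell viability signal at or above a set limit, and enough replicates individually reaching it; inconclusive = meets only the mean limit or only the replicate share; inactive = meets neither condition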;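 note: 0% = median of neutral control wells and 100% = median of positive control wells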
* hit, by the source's call; ? = inconclusive; / = not tested or not shown. The full list was thinned out, with hits kept by preference.

SMILES	IDH1 mut inh	T cruzi growth-1	KDM4C inh	T cruzi growth-2	T cruzi growth-3	3T3 cytotox	NIH3T3 tox 2
CCCNC(=O)[C@@H]1[C@@H](CO)[C@@H]2Cn3c(ccc(C4=CCCC4)c3=O)[C@H]1N2Cc1ccncc1	/	-1	1	/	/	/	/
CCC(=O)NC[C@@H]1[C@H](c2ccc(-c3cccc(F)c3)cc2)[C@@H](CO)N1C(=O)CC	/	101*	-1	-41	-73	-35	-30
C[C@H](CO)N1C[C@H](C)[C@@H](CN(C)Cc2ccc(O)cc2)OCc2ccccc2-c2c(n(C)c3ccccc23)C1=O	/	/	1	/	/	/	/
C[C@H](CO)N1C[C@H](C)[C@@H](CN(C)C(=O)Nc2ccc(F)cc2)OCCCC[C@H](C)Oc2ccc(NC(=O)Nc3ccc(C(F)(F)F)cc3)cc2C1=O	1	92	-1	/	/	/	/
C[C@@H]1CCCCO[C@@H](CN(C)Cc2ccccc2)[C@H](C)CN([C@H](C)CO)C(=O)c2cc(NC(=O)c3ccncc3)ccc2O1	/	?	0	61	38	-8	-7
Cc1ccccc1-c1ccc([C@@H]2[C@@H](CO)N3CCCCN(S(=O)(=O)c4cn(C)cn4)C[C@H]23)cc1	/	89	-1	/	/	/	/
O=S(=O)(NC1CCCCC1Sc1nnc(Nc2ccccc2)s1)c1ccccc1 (stereo unspecified)	1	/	/	/	/	/	/
CN1c2ccc(-c3ccccc3F)cc2[C@@H]2[C@@H](CCN2S(=O)(=O)c2ccccc2F)[C@@H]1CO	/	116*	0	100*	64	?	41*
C[C@@H]1CCCCO[C@H](CN(C)S(=O)(=O)c2ccc(Cl)cc2)[C@@H](C)CN([C@@H](C)CO)C(=O)c2cc(NC(=O)C3CCCCC3)ccc2O1	2	108*	0	112*	?	7	-21
O=C(C[C@H]1CC[C@@H]2[C@H](COC[C@@H](O)CN2CCC(F)(F)F)O1)NCC1CCCCC1	/	107*	-1	32	6	21	24
COc1cccc(-c2ccc3c(c2)[C@H]2[C@H](CCN2C(=O)c2ccc4c(c2)OCO4)[C@H](CO)N3C)c1	/	35	-3	/	/	/	/
CO[C@@H]1CN(C)C(=O)c2cc(NC(=O)Nc3cccc(Cl)c3)ccc2OC[C@@H](C)NC[C@@H]1C	0	-5	0	/	/	/	/
Cc1cccc(S(=O)(=O)N2C[C@@H](O)COC[C@H]3O[C@@H](CC(=O)Nc4ccc(-c5ccccc5)cc4)CC[C@@H]32)c1	/	113*	-1	100*	95	7	78*
CC(=O)c1cccc(NC(=O)CN2C(=O)c3ccccc3S2(=O)=O)c1	0	/	/	/	/	/	/
CCOC(=O)CSc1ncnc2scc(-c3ccc(Cl)cc3)c12	0	/	/	/	/	/	/
CCC(=O)N1C[C@H]2[C@@H](c3ccccc31)[C@@H](CO)N2Cc1ccccc1OC	/	?	2	105*	11	22	13
C[C@H](CO)N1C[C@H](C)[C@@H](CN(C)Cc2ccccc2F)Oc2cc(C3=CCCC3)ccc2S1(=O)=O	1	?	5	97*	52	-7	105*
C[C@H]1CN([C@@H](C)CO)C(=O)Cc2cc(NS(=O)(=O)c3ccc(Cl)cc3)ccc2O[C@@H]1CN(C)Cc1ccccc1	0	102*	0	104*	50	-15	83*
CN(C)CC#Cc1ccc([C@@H]2[C@@H](CO)N3CCCCN(C(=O)Nc4cc(F)ccc4F)C[C@@H]23)cc1	/	106*	5	101*	35	-17	45*
